Experimental data from different studies.
Lines come from different studies, so protocols differ.
Target: Glycogen synthase kinase-3 beta (GSK3B, Homo sapiens, UniProt P49841)

Cn1sc(=O)n(Cc2ccccc2)c1=O gave a remaining signal of 114% (cell-free assay; 0.5 µM).
COc1cc(Nc2cnc(C#N)c(O[C@H](C)CN(C)C)n2)ncc1-c1cnn(C)c1 has a remaining activity of 52% (enzyme activity, inhibitor, radiometric; 10 µM).
O=C(O)[C@H]1[C@H](Cn2nnc3ccccc3c2=O)CC[C@@H]1C(=O)c1ccc(OCCC2CCOCC2)cc1 gave a remaining binding of 100% (cell-free assay, competition with immobilised ligand; 1 µM).
With O=C1Nc2ccc(Cl)cc2C1=Cc1cc(Cl)c(O)c(Cl)c1 the remaining signal was 80.8% (cell-free assay; 0.5 µM).
The inhibition of Cc1cc(NS(=O)(=O)c2ccc(N)cc2)nc(C)n1 is reported as 11.7% (enzyme activity, inhibitor, ADP detection; 100 µM).
C[C@@H](c1cccc(C#N)c1)n1cc(Cl)cc(C(N)=O)c1=N has a remaining binding of 88% (cell-free assay, competition with immobilised ligand; 1 µM).
COc1ccc([C@H]2COc3c(ccc(O)c3OC)C2)c(OC)c1O gave an inhibition of 15.7% (enzyme activity, inhibitor, ADP detection; 100 µM).
The remaining activity of Cc1ccc(C(=O)Nc2ccc(CN3CCN(C)CC3)c(C(F)(F)F)c2)cc1C#Cc1cnc2cccnn12 is reported as 92% (enzyme activity, inhibitor; 23.5 nM).
With Nc1ncnc2occ(-c3ccc(NC(=O)Nc4cc(C(F)(F)F)ccc4F)cc3)c12 the remaining activity was 57% (enzyme activity, inhibitor; 20 µM).
The inhibition of O=C(O)c1cn(C2CC2)c2cc(N3CCNCC3)c(F)cc2c1=O is reported as 18.7% (enzyme activity, inhibitor, ADP detection; 100 µM).
O=Nc1c(-c2c(O)[nH]c3ccccc23)[nH]c2ccccc12 gave a remaining signal of 27.3% (cell-free assay; 0.5 µM).
For Oc1cccc(-c2nc(N3CCOCC3)c3oc4ncccc4c3n2)c1, the remaining activity was 48% (enzyme activity, inhibitor; 10 µM).
COc1cc(Cl)c(C(=O)N[C@@H](CN[C@H]2CC[C@@H](N)CC2)Cc2ccc(C#N)cc2)cc1-c1ccc(CN[C@H](C)c2ccc(C)cc2)o1 gave a remaining activity of 101% (enzyme activity, inhibitor; 1 µM).
With O=c1cccc(C=Cc2ccc3c(c2)OCO3)o1 the inhibition was 26.1% (enzyme activity, inhibitor, ADP detection; 100 µM).
For CS(=O)(=O)NCC[C@H](NC(=O)c1cncc2c1cnn2-c1ccc(F)cc1)c1ccnc(S(C)(=O)=O)c1, the remaining binding was 100% (cell-free assay, competition with immobilised ligand; 1 µM).
COc1ccc(CNC(=O)Nc2ncc([N+](=O)[O-])s2)cc1 gave a remaining signal of 40.2% (cell-free assay; 0.5 µM).
C[C@H](c1ccc(F)cc1)N(Cc1cccc(C(=O)O)c1)C(=O)c1cnc2ccccc2c1 has a remaining binding of 100% (cell-free assay, competition with immobilised ligand; 1 µM).
The inhibition of OCc1ccccn1 is reported as 4.4% (enzyme activity, inhibitor, ADP detection; 100 µM).
The remaining activity of CCCOc1ccc(OC)c(F)c1C(=O)c1ccc(C(=O)N[C@@H]2CNC[C@H]2NC(=O)c2ccc3[nH]ncc3c2)cc1 is reported as 67% (enzyme activity, inhibitor; 10 µM).
For O=C1c2ccccc2-c2n[nH]c3cccc1c23, the activity vs control was 86.8% (enzyme activity, inhibitor; 0.5 µM).
For FC(F)(F)Oc1cccc(-c2cnc3ccc(-c4ccncc4)nn23)c1, the activity vs control was 88% (enzyme activity, inhibitor, radiometric; 1 µM).
CC(C)n1cnc2c(Nc3cccc(Cl)c3)nc(NCCO)nc21 gave a remaining signal of 96% (cell-free assay; 0.5 µM).
CN1CCOC(c2ccccc2)c2ccccc2C1 (stereo not shown) has an inhibition of 12.9% (enzyme activity, inhibitor, ADP detection; 100 µM).
For Cc1cc(-n2nc(Cc3cc(F)cc(C(F)(F)F)c3)nc2C)ccc1C(N)=O, the remaining binding was 98% (cell-free assay, competition with immobilised ligand; 1 µM).
With O=C(Nc1cnn(-c2csc(C(=O)NC3COC3)c2)c1)Nc1ccccc1Cl the remaining activity was 95% (enzyme activity, inhibitor; 5 µM).
With Cc1cnc(C(=O)NCCc2ccc(S(=O)(=O)NC(=O)NC3CCCCC3)cc2)cn1 the inhibition was 45.4% (enzyme activity, inhibitor, ADP detection; 100 µM).
Nc1ncnc2c1ncn2[C@@H]1O[C@H](COP(=O)(O)OP(=O)(O)OP(=O)(O)O)[C@@H](O)[C@H]1O has a Km of 9.3 µM (enzyme activity, substrate, radiometric).
For Cc1cc(NC(=O)c2cccc3cc(-c4cccc5[nH]nc(N)c45)ccc23)ccc1F, the activity vs control was 85% (enzyme activity, inhibitor; 0.1 µM).
With Cc1cccc(C)c1NC(=O)c1ccccc1C(=O)O the inhibition was 18.9% (enzyme activity, inhibitor, ADP detection; 100 µM).
For Cc1nc(C2CCN(C(=O)c3ccc(OC(F)(F)F)cc3N)CC2)c2ncc(N3CCN(C)CC3)cc2n1, the remaining binding was 100% (cell-free assay, competition with immobilised ligand; 1 µM).
For N#CCCc1ccc2c(c1)-c1[nH]c3ccc([N+](=O)[O-])cc3c1CC(=O)N2, the remaining signal was 2.71% (cell-free assay; 0.5 µM).
For Cn1c(=O)n(-c2ccc(C(C)(C)C#N)cc2)c2c3cc(-c4cnc5ccccc5c4)ccc3ncc21, the remaining activity was 76% (enzyme activity, inhibitor; 10 µM).
With CCN(CC)c1ccc(C2=NNC(=O)CC2C)cc1[N+](=O)[O-] (stereo not shown) the remaining activity was 93% (enzyme activity, inhibitor; 10 µM).
For CCC(=O)N[C@H]1CC[C@@H](C(=O)N(C)c2ccc(-c3nc4ccccc4o3)cc2)C1, the remaining binding was 81% (cell-free assay, competition with immobilised ligand; 1 µM).
Nc1[nH]nc2nc3ccccc3nc12 gave a remaining activity of 99.7% (enzyme activity, inhibitor; 0.5 µM).
The remaining binding of CN(C)c1ncnc(-c2ccc3nc(Nc4cc(CN5CCN(C(=O)CC(F)(F)F)CC5)ccn4)[nH]c3c2)c1Cl is reported as 100% (cell-free assay, competition with immobilised ligand; 1 µM).
For Cc1sc(C(=O)NC2COC2)cc1-n1cc(NC(=O)Nc2c(F)cccc2Cl)cn1, the remaining activity was 94.9% (enzyme activity, inhibitor; 10 µM).
